In ChEMBL document CHEMBL1145796, “Neuromuscular blocking activity and therapeutic potential of mixed-tetrahydroisoquinolinium halofumarates and halosuccinates in rhesus monkeys” (2003):

Legend:
[1] = Time from injection to 95% recovery of the twitch response at the ED95 dose in male Rhesus monkey.; type: functional, Cercopithecidae
Outline: (§1)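 Anesthetized, ventilated male rhesus monkeys received sequential iv bolus doses with extensor digitorum twitch recorded. Onset is injection to peak twitch inhibition. Duration is injection to 95% twitch recovery. Values at the ED95 were read from plots of onset or duration vs dose. Means ± SE across animals.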

[2] = Time from injection to peak inhibition of twitch response at the ED95 dose in male Rhesus monkey.; type: functional, Cercopithecidae; outline: as §1
[3] = Dose required for 41% suppression of the twitch response at the extensor digitorum in male Rhesus monkey; type: functional; conditions: Cercopithecidae
Outline: (§2)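 Adult male rhesus monkeys (8–15 kg) under ketamine (5 mg/kg i.m.) and pentobarbital (2–5 mg/kg iv) induction, then N2O 60%/O2 40%/halothane 0.5–1%, ventilated, core temperature 37–38 °C. Twitch of extensor digitorum was recorded after ≥20 min stable baseline. Sequential iv bolus doses from 0.03 to 6.4 mg/kg. Per-animal ED95 came from log-probability regression of dose vs % block. Other lines give the single dose tested with its % block.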

[4] = Selectivity index is changes in heart rate(cv dose) to the suppression of twitch response (ED95) in male Rhesus monkey; type: functional, Cercopithecidae
Outline: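 Same anesthetized male rhesus preparation, with blood pressure, heart rate and EKG recorded alongside twitch during sequential iv doses up to 6.4 mg/kg. Cardiovascular threshold dose is the dose giving ≥10% change in heart rate or mean arterial pressure. Index = mean threshold dose / mean ED95 (extensor digitorum).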

[5] = Dose required for 93% suppression of the twitch response at the extensor digitorum in male Rhesus monkey; type: functional; conditions: Cercopithecidae; outline: as §2
[6] = Dose required for 80% suppression of the twitch response at the extensor digitorum in male Rhesus monkey; type: functional; conditions: Cercopithecidae; outline: as §2
[7] = Time from injection to peak inhibition of twitch response at a dose of 0.2 mg/kg in male Rhesus monkey was evaluated; type: functional, Cercopithecidae
Outline: (§3)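 Single iv bolus of 0.2 or 0.4 mg/kg in anesthetized, ventilated male rhesus monkeys, with extensor digitorum twitch recorded. Onset taken from injection to peak twitch inhibition at the given dose. Means ± SE, N = number of animals.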

[8] = Time from injection to peak inhibition of twitch response at a dose of 0.4 mg/kg in male Rhesus monkey was evaluated; type: functional, Cercopithecidae; outline: as §3
[9] = Time from injection to 95% recovery of twitch response at a dose of 0.4 mg/kg in male Rhesus monkey was evaluated
[10] = Dose required for 95% suppression of the twitch response at the extensor digitorum in male Rhesus monkey.; type: functional, Cercopithecidae; conditions: Cercopithecidae; read-out: ED95; outline: as §2
[11] = Time from injection to 95% recovery of twitch response at a dose of 0.2 mg/kg in male Rhesus monkey was evaluated
[12] = Dose required for 91% suppression of the twitch response at the extensor digitorum in male Rhesus monkey; type: functional; conditions: Cercopithecidae; outline: as §2
[13] = Dose required for 100% suppression of the twitch response at the extensor digitorum in male Rhesus monkey; type: functional; conditions: Cercopithecidae; outline: as §2

Structure (SMILES): COc1cc2c(cc1OC)[C@H](c1cc(OC)c(OC)c(OC)c1)[N@@+](C)(CCCOC(=O)/C(Cl)=C/C(=O)OCCC[N@+]1(C)CCc3cc(OC)c(OC)c(OC)c3[C@H]1Cc1cc(OC)c(OC)c(OC)c1)CC2.COc1cc2c(cc1OC)[C@H](c1cc(OC)c(OC)c(OC)c1)[N@@+](C)(CCCOC(=O)/C=C(\Cl)C(=O)OCCC[N@+]1(C)CCc3cc(OC)c(OC)c(OC)c3[C@H]1Cc1cc(OC)c(OC)c(OC)c1)CC2.[Cl-].[Cl-].[Cl-].[Cl-]
- Duration [1]: 6.5 min
- Onset [2]: 145 s
- ED95 [3]: 0.05 mg/kg

Structure (SMILES): COc1cc(C2c3c(cc(OC)c(OC)c3OC)CC[N@@+]2(C)CCCOC(=O)/C(Cl)=C/C(=O)OCCC[N@+]2(C)CCc3cc(OC)c(OC)c(OC)c3[C@H]2c2cc(OC)c(OC)c(OC)c2)cc(OC)c1OC.[Cl-].[Cl-] (some centres undefined)
- Duration [1]: 3.6 min
- Onset [2]: 45 s
- Selectivity index [4]: 1
- ED95 [5]: 2 mg/kg

Structure (SMILES): COc1cc2c(cc1OC)[C@H](c1cc(OC)c(OC)c(OC)c1)[N@@+](C)(CCCOC(=O)CCCCCC(=O)OCCC[N@+]1(C)CCc3cc(OC)c(OC)cc3[C@H]1Cc1cc(OC)c(OC)c(OC)c1)CC2.[Cl-].[Cl-]
- Duration [1]: 7.1 min
- ED95 [6]: 0.2 mg/kg
- Onset [2]: 40 s

Structure (SMILES): COc1cc2c(cc1OC)[C@@H](c1cc(OC)c(OC)c(OC)c1)[N@+](C)(CCCOC(=O)CCCCCCC(=O)OCCC[N@+]1(C)CCc3cc(OC)c(OC)cc3[C@H]1Cc1cc(OC)c(OC)c(OC)c1)CC2.[Cl-].[Cl-]
- Duration [1]: 8.6 min
- Onset [7]: 50 s
- Onset [8]: 25 s
- Duration [9]: 16.9 min
- Onset [2]: 75 s
- ED95 [10]: 0.103 mg/kg
- Duration [11]: 14.6 min
- Selectivity index [4]: 47

Structure (SMILES): COc1cc2c(cc1OC)[C@H](c1cc(OC)c(OC)c(OC)c1)[N@@+](C)(CCCOC(=O)/C=C(\Cl)C(=O)OCCC[N@+]1(C)CCc3cc(OC)c(OC)c(OC)c3[C@H]1Cc1cc(OC)c(OC)c(OC)c1)CC2.[Cl-].[Cl-]
- Duration [1]: 13.3 min
- ED95 [12]: 0.05 mg/kg
- Onset [2]: 160 s

Structure (SMILES): COc1cc2c(cc1OC)[C@H](c1cc(OC)c(OC)c(OC)c1)[N@@+](C)(CCCOC(=O)C[C@H](F)C(=O)OCCC[N@+]1(C)CCc3cc(OC)c(OC)cc3[C@H]1Cc1cc(OC)c(OC)c(OC)c1)CC2.[Cl-].[Cl-]
- Duration [1]: 35 min
- ED95 [13]: 0.05 mg/kg
- Onset [2]: 80 s
